Among the data in the array DNA melting data of Ke et al. (doi:10.1101/2024.01.08.574731) are folding enthalpy and Tm values, retold here.

Series [1] in a line: folding enthalpy; higher = less favourable; fluorescence melt of hairpins on a sequencing array, two-state fit. The following applies: sodium 0.088 M. The procedure, abridged:
(§1)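 Melting temperature and folding enthalpy were derived from bootstrapped two-state fits. The fitted temperatures were raised by 9.35 °C to agree with UV melts, and four replicates were combined by inverse variance. The underlying data were Cy3 fluorescence images of library hairpins, with annealed Cy3 and quencher oligos, on a sequenced MiSeq flow cell in 50 mM Na-HEPES pH 8.0, 25 mM NaCl, taken in 2.5 °C steps up to 60 °C, normalised to pre-quench Cy3 and to control constructs.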

Series [2] in a line: melting temperature; fluorescence melt of hairpins on a sequencing array, two-state fit, raised by 9.35 °C to match UV melts. The settings on record: sodium 0.088 M. Summed up: as §1

With GTACACGAAAGTGATAC ((((((....))).))), the folding enthalpy in series [1] was -17.1 kcal/mol. The Tm in series [2] turned out to be 40.1 °C.

As to GTACACGAAAGTGGGTAC ((((((....)))..))), the folding enthalpy in series [1] is -14.9 kcal/mol. In addition, the Tm in series [2] was 37.4 °C.

As for GTACACGAAAGTGGTAC ((((((....))).))), the folding enthalpy in series [1] was -17.9 kcal/mol. Moreover, in series [2], the Tm came to 47.8 °C.

Turning to GTACACGGAAACACGTAC ((((..(....)..)))), the folding enthalpy in series [1] was -15.4 kcal/mol. In addition, the Tm in series [2] is 29.1 °C.

For GTACACGGAAACGTATAC (((.(((....))).))), in series [1], the folding enthalpy was -23.8 kcal/mol. The Tm in series [2] turned out to be 33.6 °C.

As to GTACAGCCGAAAGGCTAC (((..(((....)))))), in series [1], the folding enthalpy is -7.38 kcal/mol. The Tm in series [2] was 27.2 °C.

For GTACAGGGAAACCCGTAC ((((.((....)).)))), in series [1], the folding enthalpy was -24.8 kcal/mol. Besides, the Tm in series [2] worked out at 43.4 °C.

Turning to GTACAGTCGAAAGACTAC (((..(((....)))))), the folding enthalpy in series [1] is -10.2 kcal/mol. In addition, the Tm in series [2] was determined as 29.7 °C.

For the sequence GTACATCGAAAGATTTAC (((.(((....))).))), the folding enthalpy in series [1] is -17.8 kcal/mol. In series [2], the Tm worked out at 35 °C.

Consider GTACATGGAAACATGTGC (.(((((....))))).), for which the folding enthalpy in series [1] is -22.7 kcal/mol. The Tm in series [2] came to 48.6 °C.

For the sequence GTACATGGAAACGTGTAC (((((.(....).))))), in series [1], the folding enthalpy is -32.1 kcal/mol. Further, the Tm in series [2] is 45.8 °C.

For the sequence GTACCAGAAATGGTAC ((((((....)))))), the folding enthalpy in series [1] is -33.1 kcal/mol. Further, the Tm in series [2] stood at 53.2 °C.

As for GTACCCCCGAAAGGGTAC (((..(((....)))))), the folding enthalpy in series [1] was -25.7 kcal/mol. Moreover, the Tm in series [2] came out at 52.3 °C.

On to GTACCCGAAAGGGGATAC ((((((....)))..))), for which the folding enthalpy in series [1] is -11.9 kcal/mol. The Tm in series [2] is 41.9 °C.

In the case of GTACCCGGAAACGAGTAC ((((.((....)).)))), the folding enthalpy in series [1] is -25.8 kcal/mol. Further, the Tm in series [2] worked out at 41.1 °C.

Turning to GTACCCGGAAACGGGTGC (.(((((....))))).), the folding enthalpy in series [1] is -20.1 kcal/mol. Also, the Tm in series [2] was found to be 60.1 °C.

On to GTACCTGGAAACAGGCAC ((.((((....)))).)), for which the folding enthalpy in series [1] is -22.1 kcal/mol. Moreover, the Tm in series [2] amounted to 42.5 °C.

As for GTACGACGAAAGTCTTAC (((.(((....))).))), the folding enthalpy in series [1] was -26.1 kcal/mol. Further, in series [2], the Tm came out at 40.3 °C.

For the sequence GTACGCGAAAGCGAATAC ((((((....)))..))), the folding enthalpy in series [1] is -8.59 kcal/mol. The Tm in series [2] came out at 31.9 °C.

For the sequence GTACGCGAAAGCGCGTAC ((((((....)))..))), the folding enthalpy in series [1] was -25.7 kcal/mol. For the same sequence, the Tm in series [2] stood at 62.5 °C.

Regarding GTACGCGAAAGCGCTTAC ((((((....)))..))), in series [1], the folding enthalpy is -9.36 kcal/mol. Moreover, the Tm in series [2] was found to be 29.4 °C.

On to GTACGCGAAAGCGTATAC ((((((....)))..))), for which the folding enthalpy in series [1] was -9.55 kcal/mol. For the same sequence, the Tm in series [2] came to 49.2 °C.

In the case of GTACGCGGAAACACGCAC ((.((.(....).)).)), the folding enthalpy in series [1] is -12.6 kcal/mol. The Tm in series [2] is 31.1 °C.

In the case of GTACGCGGAAACACGTAC (((((.(....).))))), in series [1], the folding enthalpy is -34.1 kcal/mol. Further, the Tm in series [2] stood at 47.9 °C.

As for GTACGGACGAAAGTCTAC (((..(((....)))))), the folding enthalpy in series [1] was -10.2 kcal/mol. Also, in series [2], the Tm is 31 °C.

As for GTACGGCCGAAAGGCTAC (((..(((....)))))), the folding enthalpy in series [1] was -7.78 kcal/mol. In addition, the Tm in series [2] turned out to be 28.7 °C.

Take GTACGGGGAAACCCATAC (((.(((....))).))): the folding enthalpy in series [1] was -21.9 kcal/mol. In addition, the Tm in series [2] was found to be 35 °C.

In the case of GTACGGGGAAACCTGTAC ((((.((....)).)))), the folding enthalpy in series [1] is -35.9 kcal/mol. Further, the Tm in series [2] was 49.7 °C.

GTACGGTCGAAAGACTAC (((..(((....)))))): in series [1], the folding enthalpy is -10.6 kcal/mol. For the same sequence, the Tm in series [2] is 26.8 °C.

In the case of GTACGTGGAAACACGTAC (((((((....))))))), the folding enthalpy in series [1] was -46.8 kcal/mol. Further, the Tm in series [2] was 63.8 °C.

Take GTACGTGGAAACATGTAC ((((.((....)).)))): the folding enthalpy in series [1] is -34.1 kcal/mol. Also, the Tm in series [2] was 47.5 °C.

For GTACTACGAAAGTATAC (((.(((....)))))), in series [1], the folding enthalpy is -15.3 kcal/mol. The Tm in series [2] was found to be 27.9 °C.

Regarding GTACTCCCGAAAGGGTAC (((..(((....)))))), the folding enthalpy in series [1] was -12.9 kcal/mol. In series [2], the Tm worked out at 33.5 °C.

As for GTACTCCGAAAGGATAC (((.(((....)))))), in series [1], the folding enthalpy was -21.6 kcal/mol. The Tm in series [2] was 36.9 °C.

For GTACTCGAAAGAGACTAC ((((((....)))..))), the folding enthalpy in series [1] was -14.5 kcal/mol. For the same sequence, the Tm in series [2] is 33.6 °C.

In the case of GTACTCGAAAGAGCATAC ((((((....)))..))), in series [1], the folding enthalpy is -10.9 kcal/mol. In series [2], the Tm was determined as 23.5 °C.

In the case of GTACTCGAAAGAGCTTAC ((((((....)))..))), the folding enthalpy in series [1] was -11.4 kcal/mol. Further, the Tm in series [2] came to 27.6 °C.
